In assay [1] the target is T1, Metabotropic glutamate receptor 5 (Rattus norvegicus, UniProt P31424). Put plainly: Displacement of [3H]-M-MPEP from mGluR5 in rat cerebrocortical membranes. The assay is classed as cell membranes, Membrane. The procedure, abridged:
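Displacement run in duplicate or triplicate, with curves of at least six concentrations. IC50 was converted to Ki by Cheng-Prusoff, using Kd from a Scatchard plot.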
Background: Displacement assays read how much labelled ligand stays bound in the presence of the test substance.

For assay [2], the target named is T1, Metabotropic glutamate receptor 5. Put plainly: Allosteric modulation of mGluR5 in E17 rat neuronal cultures assessed as inhibition of (S)-3,5-dihydroxyphenylglycine-induced calcium level. The assay is classed as functional. The procedure, abridged:
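Primary neocortical cultures from E17 rat embryos, grown at least 5 days, then loaded with the Ca2+ dye fluo-4/AM. Baseline and agonist-evoked fluorescence signals were recorded on a plate reader fluorometer.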

Assay [3] deals with Metabotropic glutamate receptor 5 (Homo sapiens, UniProt P41594). The experiment in a line: Binding affinity to human mGluR5. The procedure, abridged:
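Run in duplicate or triplicate, with concentration-displacement curves of at least six concentrations giving IC50. Ki derived by Cheng-Prusoff, using the radioligand Kd determined from a Scatchard plot.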

Consider 23 molecules from ChEMBL document CHEMBL1158608, “Hit-to-lead optimization of disubstituted oxadiazoles and tetrazoles as mGluR5 NAMs” (Bioorg Med Chem Lett, 2010).

Molecules are shown by their SMILES.

T1 sequence (P31424 whole entry): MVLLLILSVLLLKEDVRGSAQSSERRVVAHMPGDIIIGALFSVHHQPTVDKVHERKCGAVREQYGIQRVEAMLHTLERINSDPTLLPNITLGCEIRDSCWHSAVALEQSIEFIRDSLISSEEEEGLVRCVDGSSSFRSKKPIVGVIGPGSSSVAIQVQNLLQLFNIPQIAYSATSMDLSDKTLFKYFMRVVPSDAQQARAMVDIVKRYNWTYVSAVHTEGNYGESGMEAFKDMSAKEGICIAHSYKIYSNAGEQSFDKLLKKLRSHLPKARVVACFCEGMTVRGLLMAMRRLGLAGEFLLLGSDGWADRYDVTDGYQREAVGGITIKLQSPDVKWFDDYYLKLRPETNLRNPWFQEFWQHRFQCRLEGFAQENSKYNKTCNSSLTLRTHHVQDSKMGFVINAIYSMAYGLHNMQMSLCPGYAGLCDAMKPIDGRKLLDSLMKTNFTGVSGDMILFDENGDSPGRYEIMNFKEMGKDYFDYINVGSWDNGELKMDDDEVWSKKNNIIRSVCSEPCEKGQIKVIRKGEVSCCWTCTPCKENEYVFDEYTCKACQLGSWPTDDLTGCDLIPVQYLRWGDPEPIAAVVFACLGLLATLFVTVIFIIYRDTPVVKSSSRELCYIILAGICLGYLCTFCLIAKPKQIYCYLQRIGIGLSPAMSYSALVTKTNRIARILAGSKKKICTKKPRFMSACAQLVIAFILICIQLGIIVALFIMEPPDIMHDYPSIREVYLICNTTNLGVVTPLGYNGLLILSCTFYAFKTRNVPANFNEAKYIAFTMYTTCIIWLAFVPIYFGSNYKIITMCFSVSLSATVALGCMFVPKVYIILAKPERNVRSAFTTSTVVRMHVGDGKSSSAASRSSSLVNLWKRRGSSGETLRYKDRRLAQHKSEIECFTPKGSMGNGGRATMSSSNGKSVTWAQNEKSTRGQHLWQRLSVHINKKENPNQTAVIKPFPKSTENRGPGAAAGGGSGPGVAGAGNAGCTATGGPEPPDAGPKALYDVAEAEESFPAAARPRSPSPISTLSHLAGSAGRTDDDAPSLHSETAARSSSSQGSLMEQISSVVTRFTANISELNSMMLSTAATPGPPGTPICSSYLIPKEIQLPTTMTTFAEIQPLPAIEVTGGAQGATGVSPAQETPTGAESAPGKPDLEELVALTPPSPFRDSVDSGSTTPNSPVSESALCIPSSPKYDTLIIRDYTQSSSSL
Chain of Metabotropic glutamate receptor 5 (Homo sapiens, UniProt P41594) (P41594 whole entry): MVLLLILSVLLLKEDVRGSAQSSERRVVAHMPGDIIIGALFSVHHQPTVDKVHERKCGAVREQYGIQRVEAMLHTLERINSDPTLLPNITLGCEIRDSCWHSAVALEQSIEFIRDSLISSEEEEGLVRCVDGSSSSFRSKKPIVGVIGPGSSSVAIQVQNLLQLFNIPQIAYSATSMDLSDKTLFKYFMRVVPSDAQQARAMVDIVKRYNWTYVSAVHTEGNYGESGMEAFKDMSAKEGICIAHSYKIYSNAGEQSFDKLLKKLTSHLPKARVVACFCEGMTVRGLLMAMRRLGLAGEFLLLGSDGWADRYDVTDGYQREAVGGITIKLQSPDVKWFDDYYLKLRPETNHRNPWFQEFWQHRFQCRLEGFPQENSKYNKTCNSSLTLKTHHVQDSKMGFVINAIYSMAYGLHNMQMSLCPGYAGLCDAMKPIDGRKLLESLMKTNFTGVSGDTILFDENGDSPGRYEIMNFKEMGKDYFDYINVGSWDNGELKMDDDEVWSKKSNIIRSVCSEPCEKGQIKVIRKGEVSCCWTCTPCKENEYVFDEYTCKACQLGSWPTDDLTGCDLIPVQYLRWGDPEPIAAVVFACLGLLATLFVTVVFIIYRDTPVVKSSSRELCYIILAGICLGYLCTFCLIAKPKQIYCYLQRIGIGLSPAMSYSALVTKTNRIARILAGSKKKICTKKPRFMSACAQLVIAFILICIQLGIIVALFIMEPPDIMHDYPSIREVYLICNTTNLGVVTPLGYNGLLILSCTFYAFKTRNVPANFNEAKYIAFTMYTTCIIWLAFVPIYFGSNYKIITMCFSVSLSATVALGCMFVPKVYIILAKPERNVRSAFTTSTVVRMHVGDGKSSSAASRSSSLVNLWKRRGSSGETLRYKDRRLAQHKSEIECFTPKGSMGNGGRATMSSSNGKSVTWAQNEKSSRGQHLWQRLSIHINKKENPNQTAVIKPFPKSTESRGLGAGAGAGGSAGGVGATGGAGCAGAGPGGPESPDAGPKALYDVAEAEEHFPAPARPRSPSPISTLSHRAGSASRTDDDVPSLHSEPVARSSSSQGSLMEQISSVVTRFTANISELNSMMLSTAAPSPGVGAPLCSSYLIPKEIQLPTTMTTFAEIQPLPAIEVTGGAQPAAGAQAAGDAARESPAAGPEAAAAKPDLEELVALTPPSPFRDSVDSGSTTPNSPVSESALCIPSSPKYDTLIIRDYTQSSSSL

As a reminder, the Ki is the dissociation constant of the complex between target and ligand, obtained from inhibition or displacement. As a reminder, the IC50 is the concentration needed to halve the response being measured. `Cc1cccc(-n2nnc(C3CCCCN3C(=O)C3CCC3)n2)c1` (racemic): the Ki in assay [1] was 72.4 nM. For the same molecule, in assay [2], the IC50 is 224 nM.

Regarding `Cc1ccc(C(=O)N2CCCC2c2nc(-c3cccc(Cl)c3)no2)s1` (racemic), the Ki in assay [1] was 123 nM. Besides, the half-maximal inhibitory concentration (IC50) in assay [2] is 6610 nM.

`Cc1ccc(C(=O)N2CCCC2c2nnn(-c3cccc(Cl)c3)n2)o1` (racemic) gave an inhibitory constant (Ki) in assay [1] of 105 nM.

`N#Cc1cccc(-c2noc(C3CCCCN3C(=O)c3cccs3)n2)c1` (racemic) showed an inhibition constant Ki in assay [1] of 200 nM. In assay [2], the IC50 was 1740 nM.

`COCC(=O)N1CCCC1c1nc(-c2cccc(C)c2)no1` (racemic) had a Ki in assay [1] of 186 nM. In addition, the half-inhibitory concentration (IC50) in assay [2] was 30200 nM.

In turn, `O=C(C1CCC1)N1CCCC[C@H]1c1nnn(-c2cccc(Cl)c2)n1` showed a Ki in assay [1] of 741 nM.

In assay [1], `Cc1ccc(C(=O)N2CSCC2c2nc(-c3cccc(Cl)c3)no2)s1` (racemic) had a Ki of 83.2 nM. The IC50 in assay [2] is 759 nM.

As for `O=C(C1CCC1)N1CCCCC1c1nnn(-c2cccc(Cl)c2)n1` (racemic), the affinity in assay [1], expressed as Ki, was 77.6 nM. Besides, the IC50 in assay [2] is 339 nM.

In turn, `N#Cc1cccc(-n2nnc(C3CCCCN3C(=O)C3CCC3)n2)c1` (racemic) gave a Ki in assay [1] of 229 nM.

In the case of `Cc1cccc(-c2noc(C3CCCN3C(=O)c3ccc(C)s3)n2)c1` (racemic), in assay [1], the inhibition constant (Ki) is 145 nM. Moreover, the IC50 in assay [2] was 1000 nM.

With `O=C(c1ccco1)N1CCCCC1c1nnn(-c2cccc(Cl)c2)n1` (racemic), the Ki in assay [1] was 126 nM.

Consider `CC(C)C(=O)N1CCCCC1c1nnn(-c2cccc(Cl)c2)n1` (racemic), for which, in assay [1], affinity was put at a Ki of 138 nM.

As for `O=C(c1cccs1)N1CCCC(c2nnn(-c3cccc(Cl)c3)n2)C1` (racemic), the Ki in assay [1] was 316 nM.

In assay [1], `O=C(c1ccco1)N1CSCC1c1nc(-c2cccc(Cl)c2)no1` (racemic) gave an inhibition constant Ki of 195 nM. Besides, the IC50 in assay [2] was 1050 nM.

In assay [1], `O=C(C1CCC1)N1CCCC[C@@H]1c1nnn(-c2cccc(Cl)c2)n1` showed a Ki of 57.5 nM.

In the case of `Cc1cccc(-n2nnc(C3CCCCN3C(=O)C3CCCC3)n2)c1` (racemic), in assay [1], the Ki is 102 nM.

`Cc1cccc(-c2noc(C3CCCCN3C(=O)C3CCC3)n2)c1` (racemic): the Ki in assay [1] is 126 nM. Moreover, the IC50 in assay [2] was 490 nM.

Take `O=C(c1cccs1)N1CCCC1c1nc(-c2cccc(Cl)c2)no1` (racemic): in assay [1], the affinity corresponds to a Ki of 195 nM. Besides, in assay [2], the IC50 was 30200 nM.

In assay [1], `Cc1ccc(C(=O)N2CCCC2c2nnn(-c3cccc(Cl)c3)n2)s1` (racemic) had a Ki of 89.1 nM. Further, the IC50 in assay [2] is 251 nM.

In turn, `COc1cccc(-c2noc(C3CCCCN3C(=O)C3CCC3)n2)c1` (racemic) had an inhibition constant (Ki) in assay [1] of 182 nM. Also, in assay [2], the IC50 was 501 nM.

In assay [1], `O=C(C1CCCC1)N1CCCCC1c1nnn(-c2cccc(Cl)c2)n1` (racemic) gave a Ki of 87.1 nM. Besides, in assay [2], the half-maximal inhibitory concentration (IC50) was 295 nM.

As to `O=C(c1ccc(Br)o1)N1CCCCC1c1nnn(-c2cccc(F)c2)n1` (racemic), the affinity in assay [1], expressed as Ki, was 457 nM.

In assay [3], `CN1CC(=O)N=C1NC(=O)Nc1cccc(Cl)c1` [FENOBAM ANHYDROUS] gave a Ki of 6.76 nM.
